Sampled rows, rich in hits. Any-hit rate of the full collection: about 4.2%.
Cl transport mod = KCC2 (human) Cl- transport modulation; KCC2 cells, thallium flux FluoZin-2 fluorescence; B-score of Tl+ flux slope (higher = more flux/activation; lower = inhibition) at 10 µM; 190,000 compounds, 2.2% hits;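 active means thallium flux slope and its plate-corrected score both differing from the plate sample mean at a set confidence after two filtering rounds, in either direction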;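 further: slope of fluorescence scaled to starting intensity during 10 to 20 s after thallium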
SUMO Mot1 rescue = inhibitors of SUMOylation pathway: yeast Mot1-301 growth rescue; AID 2716; growth rescue, % at 18.8 µM; 320,000 compounds, 1% hits; S. cerevisiae Mot1-301 growth rescue, ATP luminescence, 38.5C; percent above DMSO median, 100 means doubled;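 active means every valid replicate shows activation above 250% relative to neutral control wells; inactive means the rest, any valid replicate at or below 250%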;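 further: OY570 slx delta 5 strain wells were the positive control but not used for scaling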
KCNQ1 pot = human KCNQ1 channel potentiation or activation; P51787; B-score at 10 µM; CHO-K1 KCNQ1, thallium flux FluxOR fluorescence; hits give high values; 310,000 compounds, 0.35% hits;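 active means fluorescence ratio B-score, a plate-corrected score, at least three library SD, with initial intensity B-score within 5 SD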
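Doses: Single concentration per compound, DMSO matched to controls | Test system: KCNQ1-transfected CHO-K1 cells | Timing: 90 min dye loading and 20 min compound exposure, both at room temperature | Measured by: Kinetic FluxOR thallium fluorescence, 10-s 1-Hz baseline, 110-s post-stimulus read | Medium: Assay buffer with matched DMSO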
AI-2 QS mod = modulates the Vibrio harveyi AI-2 quorum sensing system; AID 2094; activity change, % at 7.5 µM; Vibrio harveyi JMH597 AI-2 luminescence/OD600 ratio, 9 h; hits give low values; strain lacks LuxN and CqsS sensors; 0 = neutral-control median; 300,000 compounds, 0.4% hits; in the data active means activity change below about -75%, passing the limit was not always enough; inconclusive means no clear call, values can overlap the other calls;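 further: luminescence divided by OD600 gain over 9 h not by final OD600 alone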
hERG protect = shields human hERG channel from block by proarrhythmic agents | CHO-hERG, FluxOR thallium flux, dofetilide IC70 present | activation (rescue from dofetilide block), less the hit threshold, % at 10 µM | 310,000 compounds, 0.51% hits;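 active means activation above the mean of controls blocked by dofetilide plus 5 SD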;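 further: thallium influx through hERG after potassium depolarization seen as dye fluorescence rise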
KCNQ1 inh = inhibitors of human KCNQ1 potassium channel; 310,000 compounds, 1.3% hits; CHO-K1 KCNQ1, FluxOR thallium flux fluorescence; hits give high values; B-score at 10 µM; P51787; AID 2642;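 active means compounds whose thallium flux B-score, printed positive for inhibition, exceeds three library SD while starting fluorescence stays within three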;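 further: channel opened by potassium depolarization with thallium stimulus after 20 min compound exposure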
The depositor's hits bear a star; i = inactive; u = inconclusive; x = no result shown.

SMILES	Cl transport mod	SUMO Mot1 rescue	KCNQ1 pot	AI-2 QS mod	hERG protect	KCNQ1 inh
CC(=O)c1cccc(NC(=S)NC(=O)c2cccc(Cl)c2)c1	15.6*	-0.2	i	-2.4	1.7	i
COc1ccc(N2C(=O)CC(Nc3ccc(C)cc3)C2=O)cc1 (stereo not drawn)	0.239	x	i	-4.6	-10.7	i
O=C(NC(=S)NCCc1ccccc1)c1cccc(Cl)c1	x	24.6	9*	15.5	12.4*	i
COc1ccc(NC(=O)CN(C)C(=O)c2cn(-c3ccccc3)nc2-c2cccnc2)cc1	x	-12.3	i	12.1	-4.2	i
Cc1ccc(Cn2c(SCCN3CCCCC3)nc3c2c(=O)n(C)c(=O)n3C)cc1	x	-4.7	i	25.2	-12.3	i
O=c1cc(CSc2nnnn2-c2ccccc2)nc2sccn12	-0.0127	-7.4	i	-3.0	-3.0	i
Cc1nn(C)cc1CNCc1c(C(=O)N2CCCCC2)nc2c(C)cccn12	0.758	-3.2	i	-10.9	-15.4	i
CNc1nc(SC)nc2ccccc12	-0.826	-32.3	i	-0.5	6.6*	i
NC(=O)C1CCN(S(=O)(=O)c2cccc(S(=O)(=O)N3CCCCC3)c2)CC1	x	30.9	i	49.1	-8.4	i
CCc1nn(C)c(-c2n[nH]c(=S)n2N)c1Cl	x	9.5	i	13.9	-3.6	i
COc1ccc(CC(=O)Nc2ccc(S(=O)(=O)Nc3cc(C)on3)cc2)cc1	0	7.1	i	-91.9*	-10.3	i
Cc1nn(C(=O)c2ccccc2)c2c1C(=O)CC(C)(C)C2	-0.0233	494.9*	i	27.2	-6.9	i
CC(C)COc1ccc(S(=O)(=O)n2cc(F)c(=O)[nH]c2=O)cc1	-0.59	-21.6	i	-26.8	5.0*	i
CC(C)C1C(c2ccccc2)N(C)C(c2ccccc2)CC1(O)c1ccccc1 (stereo not drawn)	x	378.6*	i	31.5	-8.8	i
O=C(COC(=O)/C=C/c1ccccc1Cl)NC1CCCCCC1	-1.21	158.0	i	3.3	-11.7	i
O=C(NCC1CC1)c1cc(-c2ccccc2)nn1CC1CC(c2cccc([N+](=O)[O-])c2)=NO1 (stereo not drawn)	x	-5.7	i	16.0	-8.2	i
O=C(CCCCC(=O)NNC(=O)COc1ccccc1)NNC(=O)COc1ccccc1	x	-4.9	i	7.7	-3.9	i
COc1ccc(N(CC(=O)NCc2ccc(C)cc2)S(=O)(=O)c2c(C)noc2C)cc1	x	3.2	i	6.2	-7.3	i
O=C(COc1ccc(C(=O)c2ccccc2)cc1)Nc1cccnc1	x	-1.5	i	x	16.1*	i
CC(C)N1CCc2c(sc(NC(=O)c3cc4cc([N+](=O)[O-])ccc4s3)c2C(N)=O)C1	-0.312	x	i	11.4	-13.3	6*
Cc1ccc(OC(=O)c2ccc(Br)o2)cc1	0.483	14.6	i	34.0	22.2*	i
Cc1cc(C(=O)NNC(=O)c2ccc(Cl)c(S(N)(=O)=O)c2)c(C)o1	x	-8.1	x	x	x	x
O=C(COC(=O)CC(c1ccccc1)c1ccccc1)Nc1ccc(F)c(F)c1	-0.89	2.4	i	4.7	-18.4	6*
Cc1[nH]n(-c2ccc(Cl)cc2)c(=O)c1/C=N/c1nnc(-c2ccccc2)s1	45*	2.6	9*	2.1	87.5*	i
Cc1cccc(N(C)S(=O)(=O)c2csc(C(N)=O)c2)c1	x	56.9	i	9.8	-4.0	i
SMILES	Cl transport mod	SUMO Mot1 rescue	KCNQ1 pot	AI-2 QS mod	hERG protect	KCNQ1 inh
Cn1c2ccccc2c2cc(/C=N/NC(=O)c3cc(O)cc(O)c3)ccc21	x	0.8	i	23.4	-7.5	i
CCOc1ccccc1NC(=O)CC(O)(C(F)(F)F)C(F)(F)F	x	-28.5	i	26.2	-10.2	6*
Cc1[nH]n(C(N)=S)c(=O)c1N=Nc1cccc(C(F)(F)F)c1	x	22.1	i	11.2	-4.7	i
Cc1cc(C)c2nc(NNC(=O)c3ccc(S(=O)(=O)N4CCc5ccccc5C4)cc3)sc2c1	-0.125	-9.1	i	101.1	-10.2	i
NNc1nc(Nc2ccc([N+](=O)[O-])cc2)nc(N2CCCCCC2)n1	x	-6.4	i	9.9	-4.7	6*
Cc1c(C#N)c(O)[nH]c(=O)c1N=Nc1ccc(Br)cc1C(=O)O	x	16.9	i	42.5	4.6*	i
C=CCn1c(=S)[nH]c2scc(-c3cccs3)c2c1=O	88.8*	x	53*	-0.7	41.0*	i
CC(/C=N/n1c(-c2ccc(C)cc2)n[nH]c1=S)=C\c1ccco1	1.37	8.4	10*	6.0	-5.6	i
O=S1(=O)C=C(Oc2ccc(F)cc2)c2ccccc21	0.337	-17.9	i	-16.8	-6.9	i
CNC(=O)c1nnsc1S(=O)(=O)c1ccc(Cl)cc1	-0.427	x	i	-95.1*	-15.3	i
C/C=C1\COC(C(=O)NCc2ccccc2)(C(F)(F)F)C=C1C=C1CCCCC1 (stereo not drawn)	x	7.3	i	28.6	-16.4	7*
Cn1c(=O)[nH]c2ccc([N+](=O)[O-])nc21	-0.455	-14.1	i	26.4	-2.2	i
CC(C)c1ccc(NC(=S)Nc2ccc(OC(F)(F)F)cc2)cc1	0.567	x	i	11.7	-9.3	10*
Cc1ccc(Sc2ncccc2C(=O)O)cc1C	-0.647	-13.4	i	-85.7*	-5.2	i
COc1ccc(CCNC(=O)CN2C(=O)C(=O)N(C3CCCC3)C2=O)cc1OC	x	-7.3	x	x	x	x
CCO[C@@H]1OC(C(=O)N2CCN(Cc3ccccc3)CC2)=C[C@H](c2coc3ccccc3c2=O)[C@H]1CCCO	-0.347	8.2	i	4.6	-8.0	i
CCC/C=C(\CCC)C(NS(=O)(=O)c1cccc2cccnc12)c1ccc(C(=O)OC)cc1 (stereo not drawn)	-0.526	-18.4	i	-1.0	-11.8	6*
Cc1ccc(/C=N/Nc2ncc(Cl)cc2Cl)s1	-0.43	24.1	i	4.5	-23.1	7*
CCOC(=O)C1(Cc2cccc(F)c2)CCN(C(=O)c2ccoc2C)CC1	-0.326	-4.7	i	14.3	-2.3	i
CCOc1ccc(C(=O)C(C)OC(=O)c2nc(Cl)ccc2Cl)cc1 (stereo not drawn)	x	-24.6	i	2.4	-5.3	i
O=C(c1ccco1)N1CCN(c2nc(C3CC3)nc3c2nnn3Cc2ccccc2Cl)CC1	-0.78	-10.0	i	10.6	-11.4	6*
O=Nc1ccc(NOC(=O)c2ccccc2)cc1	1.12	-13.8	i	1.9	-5.4	i
CC1=C(C(=O)OC2CCCC2)C(c2ccc(C)o2)C2=C(CC(c3cccs3)CC2=O)N1 (stereo not drawn)	-1.65	7.4	i	13.7	-10.2	8*

Bioassay records (PubChem BioAssay)
